Results reported in publication PMC7041979 (The Journal of Veterinary Medical Science, 2019).

Columns and labels:
[1] = assay type: in vitro ADME, rat; details: for detection of ZON metabolite in mucosal and serosal buffers: LC-MS/MS
Summary of the method: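 Everted 10 cm segments from male, nonpregnant female and gestation day 18–19 pregnant Sprague-Dawley rats: three small-intestine parts plus distal colon. Krebs Ringer bicarbonate, pH 7.4, 95% O₂/5% CO₂, 37°C. Mucosal 25 ml; serosal 25 ml circulated at 5 ml/min. Test compound 10 µM mucosal; both sides sampled 0–60 min. Negative-ESI LC-MS/MS against bile-derived glucuronide standards; mean ± S.D., six experiments.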

[2] = after oral exposure, estimated; cited from earlier work
cell viability = details: 10 µM, in vitro; cited from earlier work
estrogenic activity = details: cited from earlier work
[3] = ZON 10 µM, 60 min, female colon
[4] = ZON 10 µM, 60 min, female proximal intestine
[5] = ZON 10 µM, 60 min, pregnant female proximal intestine

## C[C@H]1CCCC(=O)CCCCCc2cc(O)cc(O)c2C(=O)O1 [ZAN, Zearalanone]
[1]; ZON 10 µM, 60 min
  detection of ZON metabolite in mucosal and serosal buffers: too low to quantify

## C[C@H]1CCCC(=O)CCC/C=C/c2cc(O)cc(O)c2C(=O)O1 [ZON, Zearalenone]
[2]
  ZON uptake: 80–85%
Cell viability
  effect on cell viability: not to affect cell viability
[1]; ZON 10 µM in mucosal buffer, all segments
  rate of disappearance of ZON from the mucosal compartment: 100 to 200 nmol/h
[1]; ZON 10 µM, 60 min incubation, distal colon (highest)
  amount of ZON transported from the mucosal side to the serosal side: approximately 2 nmol
[1]; both, rat, pH 7.4
  recovery at 60 min, 10 µM: > 80%

## CC1CCCC(=O)CCCC=Cc2cc(OC3OC(C(=O)O)C(O)C(O)C3O)cc(OC3OC(C(=O)O)C(O)C(O)C3O)c2C(=O)O1 (stereo not drawn) [zearalenone diglucuronide, Zearalenone diglucuronide]
[1]; ZON 10 µM, 60 min
  detection of ZON metabolite in mucosal and serosal buffers: too low to quantify

## C[C@H]1CCC[C@H](O)CCC/C=C/c2cc(O)cc(O)c2C(=O)O1 [α-ZOL, α-Zearalenol]
Estrogenic activity
  estrogenic activity relative to ZON: three times more potent
[1]; ZON 10 µM, 60 min
  α-ZOL transport to the mucosal side relative to transport to the serosal side: approximately 6 times
[1]; ZON 10 µM, 60 min, at most, over all segments
  α-ZOL mucosal excretion: ≤ 0.3 nmol
[1]; ZON 10 µM, 60 min, colon
  α-ZOL transport to the serosal side, maximum: approximately 0.05 nmol

## C[C@H]1CCC[C@@H](O)CCC/C=C/c2cc(O[C@@H]3O[C@H](C(=O)O)[C@@H](O)[C@H](O)[C@H]3O)cc(O)c2C(=O)O1 [α-ZOL-GA, α-Zearalenol glucuronide]
[1]; [3]
  α-ZOL-GA mucosal excretion, minimum: 20.09 nmol
[1]; [4]
  α-ZOL-GA serosal transport, minimum: 2.84 nmol
[1]; ZON 10 µM, 60 min, pregnant female colon
  α-ZOL-GA serosal transport, maximum: 36.15 nmol
[1]; [5]
  α-ZOL-GA mucosal excretion, maximum: 60.02 nmol

## C[C@H]1CCC[C@H](O)CCC/C=C/c2cc(O[C@@H]3O[C@H](C(=O)O)[C@@H](O)[C@H](O)[C@H]3O)cc(O)c2C(=O)O1 [β-ZOL-GA, β-Zearalenol glucuronide]
[1]; ZON 10 µM, 60 min
  detection of ZON metabolite in mucosal and serosal buffers: too low to quantify

## Zearalenone glucuronide [ZON-GA]
[1]; [3]
  ZON-GA mucosal excretion, minimum: 22.55 nmol
  ZON-GA serosal transport, maximum: 49.94 nmol
[1]; [4]
  ZON-GA serosal transport, minimum: 1.64 nmol
[1]; [5]
  ZON-GA mucosal excretion, maximum: 85.39 nmol

## β-Zearalenol [β-ZOL]
[1]; ZON 10 µM, 60 min
  detection of ZON metabolite in mucosal and serosal buffers: too low to quantify
